{"source": "ChEMBL document CHEMBL4665761", "about": "“Optimizing the Benefit/Risk of Acetyl-CoA Carboxylase Inhibitors through Liver Targeting” (J Med Chem, 2020)", "key": {"[1]": {"test": "Aqueous solubility of compound at pH 7.4 using tris(hydroxymethyl)aminomethane (tris) salt form of compound", "type": "physicochemical", "conditions": "buffer"}, "[2]": {"test": "Aqueous solubility of compound at pH 6.5 using tris(hydroxymethyl)aminomethane (tris) salt form of compound", "type": "physicochemical", "conditions": "buffer"}, "[3]": {"test": "Aqueous solubility of compound at pH 1.2 using tris(hydroxymethyl)aminomethane (tris) salt form of compound", "type": "physicochemical", "conditions": "buffer"}, "[4]": {"test": "Oral bioavailability in cynomolgus monkey plasma at 5 mg/kg using tris(hydroxymethyl)aminomethane (tris) salt form of compound and measured up to 24 hrs by LC/MS-MS analysis", "type": "ADME, organism-based, Macaca fascicularis", "in_short": "(§1)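 Plasma concentration–time data, n = 2, averaged. Cmax and Tmax read directly from the data. AUC0–24 by the linear trapezoidal rule. F calculated as dose-normalized AUC PO/IV.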"}, "[5]": {"test": "Oral bioavailability in Wistar-Hannover rat plasma at 5 mg/kg tris(hydroxymethyl)aminomethane (tris) salt form of compound and measured up to 24 hrs by LC/MS-MS analysis", "type": "ADME, organism-based", "in_short": "as §1"}, "[6]": {"test": "AUC (0 to 24 hrs) in cynomolgus monkey plasma at 5 mg/kg, po tris(hydroxymethyl)aminomethane (tris) salt form of compound and measured up to 24 hrs by LC/MS-MS analysis", "type": "ADME, organism-based, Macaca fascicularis", "parameters": "route oral, dose 5 mg/kg, time <=24", "in_short": "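Cynomolgus monkeys received an oral dose. AUC0–24 came from plasma concentration–time data by the linear trapezoidal rule, averaged for n = 2.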"}, "[7]": {"test": "AUC (0 to 24 hrs) in Wistar-Hannover rat plasma at 5 mg/kg, po tris(hydroxymethyl)aminomethane (tris) salt form of compound and measured up to 24 hrs by LC/MS-MS analysis", "type": "ADME, organism-based", "parameters": "route oral, dose 5 mg/kg, time <=24", "in_short": "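Male Wistar-Hannover rats (240–350 g), housed singly after 1 week of acclimation, were dosed orally. AUC0–24 came from plasma concentration–time data by the linear trapezoidal rule, averaged for n = 2. Lower detection limit was 1 ng/mL.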"}, "[8]": {"test": "Tmax in cynomolgus monkey plasma at 5 mg/kg, po tris(hydroxymethyl)aminomethane (tris) salt form of compound and measured up to 24 hrs by LC/MS-MS analysis", "type": "ADME, organism-based, Macaca fascicularis", "in_short": "as §1"}, "[9]": {"test": "Tmax in Wistar-Hannover rat plasma at 5 mg/kg, po tris(hydroxymethyl)aminomethane (tris) salt form of compound and measured up to 24 hrs by LC/MS-MS analysis", "type": "ADME, organism-based", "in_short": "as §1"}, "[10]": {"test": "Cmax in cynomolgus monkey plasma at 5 mg/kg, po tris(hydroxymethyl)aminomethane (tris) salt form of compound and measured up to 24 hrs by LC/MS-MS analysis", "type": "ADME, organism-based, Macaca fascicularis", "parameters": "route oral, dose 5 mg/kg, time <=24", "in_short": "(§2)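 Cynomolgus monkeys dosed 1 mg/kg IV as the tris salt in 2% N-methylpyrrolidone/98% sulfobutylether-β-cyclodextrin (12.5%) in 50 mM TRIS, pH 8.0, or PO as the tris salt. Plasma was analysed by LC-MS/MS, n = 2. CL = IV dose/AUC; Vss = dose/(AUC × elimination rate constant); Cmax taken from observed data.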"}, "[11]": {"test": "Cmax in Wistar-Hannover rat plasma at 5 mg/kg, po tris(hydroxymethyl)aminomethane (tris) salt form of compound and measured up to 24 hrs by LC/MS-MS analysis", "type": "ADME, organism-based", "parameters": "route oral, dose 5 mg/kg, time <=24"}, "[12]": {"test": "Half life in cynomolgus monkey plasma at 5 mg/kg, po tris(hydroxymethyl)aminomethane (tris) salt form of compound and measured up to 24 hrs by LC/MS-MS analysis", "type": "ADME, organism-based, Macaca fascicularis", "in_short": "as §2"}, "[13]": {"test": "Half life in Wistar-Hannover rat plasma at 5 mg/kg, po tris(hydroxymethyl)aminomethane (tris) salt form of compound and measured up to 24 hrs by LC/MS-MS analysis", "type": "ADME, organism-based"}, "[14]": {"test": "Ratio of drug uptake in cynomolgus monkey unbound liver to plasma concentration at 1 mg/kg, iv tris(hydroxymethyl)aminomethane (tris) salt form of compound after 6 hrs by LC/MS-MS analysis", "type": "ADME, organism-based, Macaca fascicularis", "conditions": "other tissue", "in_short": "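Cynomolgus monkeys (n = 2) given a single IV dose as tris salt in 2% N-methylpyrrolidone / 98% sulfobutylether-betacyclodextrin (12.5%) in 50 mM TRIS buffer, pH 8.0. Plasma and liver sampled 6 h post-dose. Total concentrations converted to unbound using equilibrium-dialysis fu in plasma and liver. Ratio taken as mean free liver over free plasma concentration.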"}, "[15]": {"test": "Drug uptake in cynomolgus monkey liver at 1 mg/kg, iv tris(hydroxymethyl)aminomethane (tris) salt form of compound after 6 hrs by LC/MS-MS analysis", "type": "ADME, organism-based, Macaca fascicularis", "conditions": "read-out: Drug uptake", "in_short": "(§3)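 Monkeys, n = 2, given 1 mg/kg IV as the tris salt in 2% N-methylpyrrolidone/98% sulfobutylether-β-cyclodextrin (12.5%) in 50 mM TRIS, pH 8.0. Plasma and liver concentrations were taken 6 h post-dose.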"}, "[16]": {"test": "Drug uptake in cynomolgus monkey assessed as plasma concentration at 1 mg/kg, iv tris(hydroxymethyl)aminomethane (tris) salt form of compound after 6 hrs by LC/MS-MS analysis", "type": "ADME, organism-based, Macaca fascicularis", "in_short": "as §3"}, "[17]": {"test": "Ratio of drug uptake in cynomolgus monkey liver to plasma at 1 mg/kg, iv tris(hydroxymethyl)aminomethane (tris) salt form of compound after 6 hrs by LC/MS-MS analysis", "type": "ADME, organism-based, Macaca fascicularis", "conditions": "liver and plasma", "in_short": "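Cynomolgus monkeys (n = 2) given 1 mg/kg IV as the tris salt in 2% N-methylpyrrolidone/98% sulfobutylether-β-cyclodextrin (12.5%) in 50 mM TRIS pH 8.0. Liver and plasma taken 6 h post-dose.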"}}, "data": [{"smiles": "COc1cc(C(=O)N2CCC3(CC2)CC(=O)c2c(cnn2C(C)C)C3)cc(-c2ccc(C(=O)O)cc2)n1.NC(CO)(CO)CO", "note": "[CLESACOSTAT TROMETHAMINE]", "values": [{"measurement": "solubility", "setting": "[1]", "value": 4.77, "unit": "mM"}, {"measurement": "solubility", "setting": "[2]", "value": 3.98, "unit": "mM"}, {"measurement": "solubility", "setting": "[3]", "value": 1.32, "unit": "mM"}, {"measurement": "bioavailability", "setting": "[4]", "value": 52, "unit": "%"}, {"measurement": "bioavailability", "setting": "[5]", "value": 48, "unit": "%"}, {"measurement": "AUC(0-t)", "setting": "[6]", "value": 36200, "unit": "ng·h/mL"}, {"measurement": "AUC(0-t)", "setting": "[7]", "value": 2490, "unit": "ng·h/mL"}, {"measurement": "Tmax", "setting": "[8]", "value": 1.13, "unit": "h"}, {"measurement": "Tmax", "setting": "[9]", "value": 0.54, "unit": "h"}, {"measurement": "Cmax", "setting": "[10]", "value": 5780, "unit": "ng/mL"}, {"measurement": "Cmax", "setting": "[11]", "value": 390, "unit": "ng/mL"}, {"measurement": "half-life", "setting": "[12]", "value": 11, "unit": "h"}, {"measurement": "half-life", "setting": "[13]", "value": 5.6, "unit": "h"}, {"measurement": "Ratio", "setting": "[14]", "value": 230}, {"measurement": "concentration at 6 h", "setting": "[15]", "value": 1300, "unit": "ng/mL"}, {"measurement": "concentration at 6 h", "setting": "[16]", "value": 88, "unit": "ng/mL"}, {"measurement": "Kp at 6 h", "setting": "[17]", "value": 15}]}]}
